Compound activity deposited in PubChem BioAssay by several laboratories.
In the library only some 2% were active in any assay of this set; here they are far more common.
PKD1 inh = PKD1 (human) kinase inhibition. Q15139. PKD1 kinase fluorescence polarization assay. inhibition, % (no concentration beside the values). 200,000 tested, 0.056% active. AID 797
Target sequence (Q15139 whole entry, looked up): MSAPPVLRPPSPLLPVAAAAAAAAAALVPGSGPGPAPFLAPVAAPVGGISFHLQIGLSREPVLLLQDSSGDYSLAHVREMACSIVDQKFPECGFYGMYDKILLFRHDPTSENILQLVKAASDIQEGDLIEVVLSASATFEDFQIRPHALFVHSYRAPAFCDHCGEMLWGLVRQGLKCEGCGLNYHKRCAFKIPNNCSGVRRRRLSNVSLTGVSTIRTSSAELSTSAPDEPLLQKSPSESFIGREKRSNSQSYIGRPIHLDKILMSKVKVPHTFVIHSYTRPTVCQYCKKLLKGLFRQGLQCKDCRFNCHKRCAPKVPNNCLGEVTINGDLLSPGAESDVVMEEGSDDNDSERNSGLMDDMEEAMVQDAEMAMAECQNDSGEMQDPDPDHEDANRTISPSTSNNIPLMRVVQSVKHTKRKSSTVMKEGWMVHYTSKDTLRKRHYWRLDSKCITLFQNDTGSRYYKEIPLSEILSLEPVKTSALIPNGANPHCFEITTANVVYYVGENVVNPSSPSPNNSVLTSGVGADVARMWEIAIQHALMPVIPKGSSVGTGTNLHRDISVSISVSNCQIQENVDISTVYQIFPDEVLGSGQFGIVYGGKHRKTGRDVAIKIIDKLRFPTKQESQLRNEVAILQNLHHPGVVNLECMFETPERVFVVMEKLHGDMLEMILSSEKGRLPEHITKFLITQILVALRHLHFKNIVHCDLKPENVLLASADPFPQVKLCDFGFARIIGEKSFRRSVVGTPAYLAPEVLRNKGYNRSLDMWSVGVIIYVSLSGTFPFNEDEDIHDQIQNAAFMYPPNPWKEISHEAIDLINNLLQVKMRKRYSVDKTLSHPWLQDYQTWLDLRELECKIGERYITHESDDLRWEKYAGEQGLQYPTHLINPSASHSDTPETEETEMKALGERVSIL
RanGTP-Impb inh = inhibitors of RanGTP-importin-beta interaction, primary screen, biochemical, FRET, CFP-Ran, YFP-importin-beta, homogeneous; cell-free CFP-Ran/YFP-importin-beta FRET ratio; inhibition, % (test concentration not listed); 300,000 tested, 1.1% active; AID 2216;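 active = more than half of the replicate wells show a fall in the fluorescence ratio signal beyond about 16%, limit read from the data, passing the limit was not always enough; inconclusive = exactly half of the replicate wells pass the set limit; inactive = fewer than half of replicates pass the limit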;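 note: 0% = DMSO wells and 100% = Ran loaded with GDP instead of GTP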
Runt-CBFb FRET = inhibitors of human RUNX1 Runt domain binding to CBFb; 220,000 tested, 0.46% active; inhibition, % at 20 µM; Cerulean-Runt/Venus-CBFb FRET ratio 530/480, 1 h; AID 1496; Q01196+Q13951;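 active = inhibition over about 50% at 20 µM in the single-dose screen, limit read from the data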;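 note: 0% = DMSO wells and 100% = excess unlabeled CBFb competitor control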
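Buffer or medium: Tris pH 7.5 buffer with BSA. Assay system: Cerulean-labeled Runt domain protein. Amount: each fluorescent fusion protein 100 nM. Read-out basis: loss of energy transfer signal. Incubation: 1 h compound exposure, room temperature. Probe or stimulus: Venus-CBFb binding partner, 100 nM. Detection: FRET, excitation 422 nm, emission at 530 and 480 nm.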
EBV gp42 inh = blocks Epstein-Barr virus glycoprotein 42 binding; Q1HVG2; Fluorescence polarization binding assay, mP read-out; inhibition, % (tested at 21.74 µM); 220,000 tested, 0.42% active; AID 1085
Runt-SMMHC FRET = inhibitors of human RUNX1 Runt domain binding to CBFb-SMMHC | Q01196+Q13951 | Cerulean-Runt/Venus-CBFb-SMMHC FRET ratio 530/480, 1 h | inhibition, % at 20 µM | 220,000 tested, 0.74% active | AID 1434;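 active = mean inhibition across duplicate retests at 20 µM reaching about 50%, limit read from the data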;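 note: 0% = DMSO wells and 100% = wells with excess untagged CBFb-SMMHC; inhibitors lower the FRET ratio by blocking Runt binding to CBFb-SMMHC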
MEX-5 binding = C. elegans MEX-5 TCR-2 RNA binding activity. AID 1832. 300,000 tested, 0.38% active. MEX-5/FITC-TCR2 RNA binding, fluorescence polarization; stronger effect = lower value. activity score (negative = inhibition of binding), % at 10 µM. Q9XUB2;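 active = inhibition past about -25% in most replicates, and total fluorescence under double the plate's negative control median, limit read from the data; inconclusive = replicates evenly split on the limit, or fluorescence at least double controls; inactive = too little inhibition in most replicates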;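 note: 0% = DMSO and -100% = 5 µM competing unlabeled TCR2 RNA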
Active calls of the source: *; u = inconclusive; x = no result given. Cut-off read from the data, not from the text of the source, unless noted: active = inhibition above about 50%; inactive = the rest.

SMILES	PKD1 inh	RanGTP-Impb inh	Runt-CBFb FRET	EBV gp42 inh	Runt-SMMHC FRET	MEX-5 binding
CCOC(=O)c1c(/N=C/c2ccc(O)cc2O)sc2c1CCC2	7	7	23	13	56*	5
CCN1CCN(c2cc(=O)n(C3CCCCC3)c(=O)[nH]2)CC1	6	u	1	-6	0	-1
COc1cccc(CN2CCN(S(=O)(=O)c3ccc(Cl)s3)CC2)c1	x	6	x	x	x	-1
Nc1ccc2c(c1)N=[N+]([O-])c1cc(N)ccc1C2	x	32*	1	-18	-3	-2
CCOc1ccccc1OCCC(=O)OCC(=O)c1ccc[nH]1	-8	-1	-2	-9	-2	1
O=C(CSc1n[nH]c(=O)[nH]c1=O)N/N=C/C=C/c1ccccc1	x	0	2	-16	0	1
OC(C#Cc1ccccn1)c1cccs1 (stereo not drawn)	-5	-3	1	1	8	-35*
CNC(=O)/C(C#N)=C/c1ccc(-c2nc3ccccc3s2)o1	x	-5	-45	10	-83	-67*
COc1ccc(CCNC(=O)c2cc3c(=O)n4cccc(C)c4nc3n(Cc3ccco3)c2=N)cc1OC	x	53*	x	x	x	-5
COc1cccc(CN2CC(C(=O)NCCn3ccc(C)n3)CCC2=O)c1 (stereo not drawn)	x	2	x	x	x	x
CN1/C(=C/C(=O)c2cccs2)Sc2ccccc21	3	3	38	-7	83*	-11
CN(C)C=NC(=O)c1cc(C(=O)c2ccccc2Cl)c[nH]1	4	1	0	-6	-8	0
Cc1ccc(N(C)S(=O)(=O)c2csc(C(N)=O)c2)cc1C	x	-2	x	x	x	1
O=C(O)C(=O)/C(=C\c1ccc(Cl)cc1)c1ccc2ccccc2n1	-1	-5	39	-28	96*	u
CSC1=NSC2=NC(=O)/C(=C/c3coc4ccc(O)cc4c3=O)C(=N)N12	-9	x	8	63*	-11	u
CCOc1ccccc1CN1CCNC(=O)C1CC(=O)NCCN1CCOC1=O (stereo not drawn)	x	-4	x	x	x	-5
O=C(Oc1ccc2c(c1)O/C(=C\c1ccncc1)C2=O)c1cccs1	x	-135	-116	12	-81	-5
O=c1oc2cc(O)ccc2cc1-c1ccccc1	x	140*	x	x	x	-1
CC(=O)c1ccc(NC(=O)c2ccc3snnc3c2)cc1	x	0	x	x	x	0
O=C(COc1ccc2ccc(=O)oc2c1)NC(Cc1ccc(Cl)cc1)C(=O)O (stereo not drawn)	x	u	x	x	x	0
COCCNC(=O)Cn1cc(/C=C(\C#N)C(=O)NC2CCCC2)c2ccccc21	x	52*	x	x	x	1
COc1cc(C(=S)N2CCOCC2)ccc1OC(=O)/C=C/c1ccco1	-1	u	14	-4	-2	0
CCN1CCN(C(=O)CS(=O)(=O)Cc2nc(-c3ccc(C)cc3)oc2C)CC1	-6	3	0	-24	-1	-1
Cc1ccc(-c2nc3ccc(C(=O)O)cc3nc2-c2ccc(C)cc2)cc1	-6	1	x	-8	6	2
N#C/C(=C/c1ccc(-c2ccc(S(N)(=O)=O)cc2)o1)c1nc2ccccc2s1	10	x	-57	64*	-143	x
SMILES	PKD1 inh	RanGTP-Impb inh	Runt-CBFb FRET	EBV gp42 inh	Runt-SMMHC FRET	MEX-5 binding
Cc1nc2ccccc2c2oc(C(=O)Nc3ccc4c(c3)OCCO4)cc12	0	4	0	-12	0	-28*
CCN(CC)C(=O)Cn1cc(S(=O)(=O)CC(=O)Nc2cc(OC)ccc2OC)c2ccccc21	x	0	x	x	x	1
CSc1cccc(NC(=O)c2[nH]c(C)c(C(C)=O)c2C)c1	x	1	x	x	x	4
CCN(CC)c1ccc(/C=C(/C#N)c2nc3ccc(C)cc3[nH]2)c(OC(C)C)c1	0	-86	-131	67*	-284	-15
Cc1cccn2c(=O)c3cc(C(=O)NCC4CCCO4)c(=N)n(CCc4ccccc4)c3nc12 (stereo not drawn)	x	176*	x	x	x	u
N#CC(C#N)=C1C=C2C=C(N3CCCCC3)CCC2CC1 (stereo not drawn)	-41	x	-50	-102	77*	x
CCCCNc1nc2ccccc2nc1NS(=O)(=O)c1ccc(F)cc1	x	u	x	x	x	-2
CCCCc1ccc(NC(=O)Nc2cc(C)nn2C)cc1	x	2	x	x	x	1
Cc1ccn2c(=O)nc(SCC(=O)NC3CCCC3)nc2c1	x	18*	x	x	x	-1
O=C(O)c1ccc(NC(=O)c2ccccc2NC(=O)c2ccccc2Cl)cc1	x	2	x	x	x	-2
O=C(N/N=C/c1cccc(F)c1)c1cc(-c2ccco2)nc2ccccc12	-8	-4	-1	66*	-19	-1
O=C(NN1C(=O)c2ccccc2NC1c1ccc([N+](=O)[O-])o1)c1ccc(Br)cc1 (stereo not drawn)	-3	1	x	-7	3	1
CC(=O)Cc1nsc(NC(=O)c2ccc(-c3cccc(Cl)c3)o2)n1	0	-5	3	-13	-5	x
Cc1cnc(C(=O)OCC(=O)c2ccc(-c3ccccc3)cc2)cn1	x	1	x	x	x	0
Cn1cnnc1SCC(=O)c1ccc(O)c(O)c1	-10	-1	3	-15	0	-4
CCOC(=O)C1C(c2ccccc2)N(C)OC1(O)C(F)(F)F (stereo not drawn)	-1	-3	0	-12	1	0
COC(=O)c1cc(NC(=O)c2cccc(Cl)c2)c(=O)oc1/C=C/Nc1cc(C)cc(C)c1	-7	2	-16	156*	-100	-28*
COc1ccccc1C(=O)NCC(=O)N/N=C(\C)Cc1ccccc1	x	1	x	x	x	1
Cc1nc2c(sc3nc(N4CCOCC4)c4c(c32)CC(C)(C)OC4)c(-c2ccccc2)c1C(=O)O	x	23*	14	-31	82	-6
CS(=O)(=O)N(CCC#N)Cc1ccco1	-4	2	x	4	-3	2
COC(=O)Cn1c(=O)c(C(=O)CCl)c(N)n(Cc2ccccc2)c1=O	x	0	1	-13	3	3
CC1=CC(=C(C#N)c2nc3ccccc3s2)C=C(C)N1Cc1ccco1	8	5	-72	157*	-224	-3
Cc1cccc(NC(=O)c2ccc(Cn3cc(C(F)(F)F)ccc3=O)cc2)c1	-1	48*	-4	-9	1	-3
Cc1cccn2c(=O)c3cc(C#N)c(=NC(=O)c4cccs4)n(CCCOC(C)C)c3nc12	x	81*	79*	-4	88*	-45*
CCCCCCc1cc2cc(C(=O)Nc3cccc(OC)c3)c(=O)oc2cc1O	-6	156*	143*	-11	63*	-3
O=C(OCCN1C(=O)c2cccc3c(N4CCOCC4)ccc(c23)C1=O)c1ccc(Cl)cc1	-7	-61	-281	123*	-112	u
O=C(CSc1ccsc1[N+](=O)[O-])Nc1cccc(F)c1	-3	u	1	62*	-10	-3
CCOc1ccc(N/C=C/C(=O)c2ccc(OC)cc2)c([N+](=O)[O-])c1	-6	-4	-7	59*	-13	-1
